Screening data (PubChem)
This is a sample that favours compounds with a hit; in the whole collection about 1.5% have one here.
PG9 Ab binder – binders of HIV-1 gp120 antibody PG9, primary screen, biochemical, TR-FRET. AID 624416, 2012. inhibition, % at 6.7 µM. HIV-1 gp120 / PG9 antibody interaction. 0.43% of 360,000 active. TR-FRET gp120-PG9 antibody binding; in the data active means inhibition above about 8.5%
NR2E3 ag-1 – NR2E3 agonists in two-hybrid cells, primary screen, cell-based, luminescence, CHO-S, Gal4-NCOR/VP16-NR2E3; AID 602229, 2012; 0.35% of 360,000 active; inhibition of corepressor binding, % at 3.98 µM; luciferase;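 active means inhibition above the mean of all tested compounds plus 3 SD, cut at about 70% in these data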;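 further: 0% = DMSO with NR2E3 transfected cells and 100% = cells lacking NR2E3 construct; higher means lower luciferase signal from less NR2E3 corepressor binding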
NR2E3 ag-2 – inhibitors of NR2E3-RetCOR corepressor binding, primary screen, NR2E3 agonist project, biochemical, TR-FRET, GST-NR2E3, biotin-RetCOR; 1536-well; AID 2300, 2010; Photoreceptor-specific nuclear receptor (Homo sapiens), Q9Y5X4; inhibition of corepressor binding, % at 4.78 µM; 0.12% of 320,000 active;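 active means percent inhibition above the cutoff of mean plus 3 SD of all tested compounds, set per screening campaign, cut at about 20% in these data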;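 further: 0% = DMSO wells and 100% = biotin wells as full block of FRET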
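System: GST-tagged NR2E3 plus biotinylated RetCOR corepressor; Buffer or medium: pH 7.5 Tris-based buffer; Probe or stimulus: RetCOR corepressor, biotinylated, 7 nM; Doses: compound at 4.8 µM, single dose; Schedule: 5 h incubation at 4 °C; Technique: time-resolved FRET; Evaluation: percent inhibition of TR-FRET ratio; Replication: one well per compound, singlicate testing.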
Rev-erbA mod – modulators of Rev-erb alpha DNA binding, primary screen, biochemical, FITC-DNA, fluorescence polarization, uHTS; Rev-erbα–FITC-DNA binding, 90 min; AID 1259318, 2017; activity, % at 10 µM; Nuclear receptor subfamily 1 group D member 1 (Homo sapiens), P20393; 0.79% of 370,000 active;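 active means activity above about 14%, limit read from the data; passing the limit was not always enough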;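 further: 0% = DMSO wells with 35 nM protein and 100% = DMSO wells with 750 nM protein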
Target sequence (P20393 whole entry, looked up): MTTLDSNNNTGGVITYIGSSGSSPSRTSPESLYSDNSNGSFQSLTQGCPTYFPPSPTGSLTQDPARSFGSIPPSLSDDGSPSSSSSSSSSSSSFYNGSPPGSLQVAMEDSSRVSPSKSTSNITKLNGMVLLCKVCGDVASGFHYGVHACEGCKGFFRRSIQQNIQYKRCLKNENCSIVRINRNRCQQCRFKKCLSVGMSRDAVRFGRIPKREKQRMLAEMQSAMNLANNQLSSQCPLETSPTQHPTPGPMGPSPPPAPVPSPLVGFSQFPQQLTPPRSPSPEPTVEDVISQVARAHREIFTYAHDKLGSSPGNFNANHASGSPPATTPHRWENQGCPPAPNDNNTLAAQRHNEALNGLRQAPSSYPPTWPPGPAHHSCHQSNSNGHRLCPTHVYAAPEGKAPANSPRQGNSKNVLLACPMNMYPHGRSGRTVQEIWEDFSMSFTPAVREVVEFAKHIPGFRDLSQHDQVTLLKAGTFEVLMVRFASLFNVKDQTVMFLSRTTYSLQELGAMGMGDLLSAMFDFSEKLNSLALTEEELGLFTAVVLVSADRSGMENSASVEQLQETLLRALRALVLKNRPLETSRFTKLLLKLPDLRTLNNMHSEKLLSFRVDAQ
PG9 binder conf – binders of anti-gp120 antibody PG9, confirmation, biochemical, TR-FRET; shares compounds with PG9 Ab binder; TR-FRET PG9 antibody binding; inhibition, % at 6.7 µM; 90% of 1,500 active; AID 651571, 2012; in the data active means inhibition above about 9%
PGV04 counter – binders of control antibody PGV04, counter-screen for PG9 antibody binder project, biochemical, TR-FRET, distinct HIV envelope site. shares compounds with PG9 Ab binder. 95% of 1,500 active. TR-FRET PGV04 antibody-gp120 binding. inhibition, % at 6.7 µM; in the data active means inhibition above about 9.5%
PG9 bind DR – small-molecule binders of antibody PG9, dose response, biochemical, TR-FRET, HIV-1 gp120 antibody. 95 tested, under 10 active. AID 651848, 2012. TR-FRET PG9 antibody-gp120 binding inhibition. IC50, µM. shares compounds with PG9 Ab binder; in the data active means IC50 below about 10 µM
PGV04 DR counter – binders of control antibody PGV04, dose response, counter-screen for PG9 antibody binder project, biochemical, TR-FRET, distinct HIV envelope site; IC50, µM; shares compounds with PG9 Ab binder; 20% of 95 active; TR-FRET binding to control antibody PGV04; AID 651937, 2012
PG126 DR counter – binders of control antibody PG126, dose response, counter-screen for PG9 antibody binder project, biochemical, TR-FRET, distinct HIV envelope site; 20% of 95 active; TR-FRET binding to antibody PG126, counterscreen; IC50, µM; shares compounds with PG9 Ab binder; AID 651939, 2012
Numbers without * were called inactive. Unless noted, no stated cut-off is given here; in the data, active means IC50 below about 9 µM; inactive means the rest.

What do the screens show for `N#Cc1cc2c(nc1SCC(N)=O)CCCCC2`?
PG9 Ab binder: -2.6; NR2E3 ag-1: -82.4; NR2E3 ag-2: -3.4; Rev-erbA mod: -2.0

How did O=C(CCCCn1c(=O)[nH]c2ccsc2c1=O)NCc1ccc2c(c1)OCO2 do in these assays?
PG9 Ab binder: 0.4; NR2E3 ag-1: -0.4; NR2E3 ag-2: 1.4; Rev-erbA mod: 3.5

How did Cc1ccc(S(=O)(=O)CCC(=O)N(CCCN2CCOCC2)c2nc3ccccc3s2)cc1 do in these assays?
PG9 Ab binder: 9.6*; NR2E3 ag-1: -48.5; NR2E3 ag-2: -1.2; Rev-erbA mod: 4.9; PG9 binder conf: 6.6; PGV04 counter: 10.6*

What do the screens show for `CCn1c2ccccc2c2cc(CN3CCN(S(=O)(=O)Cc4ccccc4)CC3)ccc21`?
PG9 Ab binder: 14.5*; NR2E3 ag-1: 12.1; NR2E3 ag-2: -4.3; Rev-erbA mod: 1.1; PG9 binder conf: 16.2*; PGV04 counter: 26.2*

What do the screens show for `O=C(Nc1ccsc1C(=O)NC1CCCCC1)c1ccccc1`?
PG9 Ab binder: 28.5*; NR2E3 ag-1: -10.8; NR2E3 ag-2: -1.2; Rev-erbA mod: 15.1; PG9 binder conf: 24.9*; PGV04 counter: 31.1*

How did COc1ccccc1-c1nc(SCC(=O)NCc2ccco2)c2c(=O)n(C)c(=O)n(C)c2n1 do in these assays?
PG9 Ab binder: 27.7*; NR2E3 ag-1: -15.0; NR2E3 ag-2: 4.5; Rev-erbA mod: 1.9; PG9 binder conf: 25.9*; PGV04 counter: 30.4*

Results for CCC(=O)Nc1ccc(N2CCN(C(=O)c3ccccc3C)CC2)cc1 ?
PG9 Ab binder: -0.2; NR2E3 ag-1: 0.5; NR2E3 ag-2: -0.4; Rev-erbA mod: -0.1

How did CN(/C=C/C(=C\C=[N+](C)c1ccccc1)OCCCS(=O)(=O)[O-])c1ccccc1 do in these assays?
PG9 Ab binder: -1.5; NR2E3 ag-1: -19.5; NR2E3 ag-2: -5.3; Rev-erbA mod: -11.0

How did Cc1ccc(C(=O)C2=C(O)C(=O)N(Cc3cccnc3)C2c2ccc(Cl)cc2)o1 (stereo not given) do in these assays?
PG9 Ab binder: 19.1*; NR2E3 ag-1: 7.3; NR2E3 ag-2: 18.2; Rev-erbA mod: -0.7; PG9 binder conf: 26.8*; PGV04 counter: 35.8*

What do the screens show for `NC(=O)c1nn(-c2ccccc2)nc1NC(=O)CN1CCCC1`?
PG9 Ab binder: -0.6; NR2E3 ag-1: 11.6; NR2E3 ag-2: 1.2; Rev-erbA mod: -3.5

How did Cc1cc(Cl)ccc1OC(C)c1nnc(N)s1 (stereo not given) do in these assays?
PG9 Ab binder: 10.5*; NR2E3 ag-1: 8.3; NR2E3 ag-2: 3.0; Rev-erbA mod: -0.7; PG9 binder conf: 6.9; PGV04 counter: 9.0

How did Cc1ccc(C(=O)C2=C(O)C(=O)N(Cc3cccnc3)C2c2cccc([N+](=O)[O-])c2)o1 (stereo not given) do in these assays?
PG9 Ab binder: -0.6; NR2E3 ag-1: 9.0; NR2E3 ag-2: 1.7; Rev-erbA mod: -0.5

Results for N#Cc1cc2cc3c(cc2nc1SCC(=O)N1CCCC1)OCCO3 ?
NR2E3 ag-1: -82.1; NR2E3 ag-2: -0.8

How did CCOc1ccccc1-c1nc(C(N)=O)c2[nH]c(=O)n(-c3ccccc3)c2n1 do in these assays?
PG9 Ab binder: 19.1*; NR2E3 ag-1: 11.8; NR2E3 ag-2: 1.6; Rev-erbA mod: -6.1; PG9 binder conf: 27.7*; PGV04 counter: 58.5*

What do the screens show for `CCOc1ccc(C2C(C(=O)c3ccc(C)o3)=C(O)C(=O)N2Cc2cccnc2)cc1` (stereo not given)?
PG9 Ab binder: 22.6*; NR2E3 ag-1: 15.5; NR2E3 ag-2: 13.7; Rev-erbA mod: -2.0; PG9 binder conf: 35.4*; PGV04 counter: 41.4*

What do the screens show for `Cc1ccc(OCC(=O)NC(=S)Nc2ccc3c4c(cccc24)CC3)cc1`?
PG9 Ab binder: 0.5; NR2E3 ag-1: -8.9; NR2E3 ag-2: 5.7; Rev-erbA mod: 11.5

How did Cc1cc(N=Cc2c(O)ccc3cc(Br)ccc23)no1 do in these assays?
PG9 Ab binder: 9.1*; NR2E3 ag-1: 9.0; NR2E3 ag-2: 16.1; Rev-erbA mod: 1.3; PG9 binder conf: 7.2; PGV04 counter: 10.4*

What do the screens show for `Cc1ccn2c(Nc3ccc4c(c3)OCO4)c(-c3ccccn3)nc2c1`?
PG9 Ab binder: -13.4; NR2E3 ag-1: 42.8; NR2E3 ag-2: -8.2; Rev-erbA mod: -5.0

How did C[C@H](NC(=O)C[C@@H]1CC[C@H]2[C@@H](COC[C@H](O)CN2Cc2ccc(C(F)(F)F)cc2)O1)c1ccccc1 do in these assays?
PG9 Ab binder: 8.8*; Rev-erbA mod: 1.4; PG9 binder conf: 14.0*; PGV04 counter: 18.7*

What do the screens show for `COc1ccc(OC)c(S(=O)(=O)Nc2ccc(C(C)=O)cc2)c1`?
PG9 Ab binder: 8.6*; NR2E3 ag-1: -3.0; NR2E3 ag-2: 0.2; Rev-erbA mod: -2.3; PG9 binder conf: 21.1*; PGV04 counter: 18.8*; PG9 bind DR: >67; PGV04 DR counter: >67; PG126 DR counter: >67

Results for Cn1ccc2c(N3c4ccccc4CCc4ccccc43)cc3c(c21)C1CCC3C1 (stereo not given) ?
PG9 Ab binder: -3.0; NR2E3 ag-1: -3.9; Rev-erbA mod: -7.0

How did CC(C)C[C@H]1COc2cccc(F)c2S(=O)(=O)N1Cc1cn(Cc2ccc(F)cc2)nn1 do in these assays?
Rev-erbA mod: 7.2

Results for Cc1cc(=O)[nH]c(SCC(=O)c2ccc(C(C)C)cc2)n1 ?
PG9 Ab binder: -1.4; NR2E3 ag-1: -34.7; NR2E3 ag-2: -0.2; Rev-erbA mod: 0.3

What do the screens show for `Cc1ccc(SCCC(=O)Nc2ccc(OCc3ccccc3)cc2)cc1`?
PG9 Ab binder: 9.2*; NR2E3 ag-1: -29.6; NR2E3 ag-2: 3.9; Rev-erbA mod: 3.3; PG9 binder conf: 15.1*; PGV04 counter: 18.8*

Results for COc1ccc(/C(O)=C2/C(=O)C(=O)N(CCCN(C)C)C2c2cccc(Cl)c2)cc1OC (stereo not given) ?
PG9 Ab binder: 46.9*; NR2E3 ag-1: -22.8; NR2E3 ag-2: -0.1; Rev-erbA mod: -2.9; PG9 binder conf: 16.6*; PGV04 counter: 22.4*

How did N#Cc1cc2ccccc2nc1SCc1ccccn1 do in these assays?
PG9 Ab binder: -0.9; NR2E3 ag-1: -138.4; NR2E3 ag-2: 1.8; Rev-erbA mod: -4.5
